Source: ChEMBL document CHEMBL2046351, “Discovery of cyclic sulfone hydroxyethylamines as potent and selective β-site APP-cleaving enzyme 1 (BACE1) inhibitors: structure-based design and in vivo reduction of amyloid β-peptides” (J Med Chem, 2012)
One block for each compound: values may come before it.

Legend:
[1] = Drug uptake in C57BL/6 mouse blood at 6 umol/kg, po dosed in HS15/propylenglycol/citrate buffer, pH 4.75, 50 mM (10/5/85, v/v/v) measured 4 hrs post dosing by LC/MS/MS analysis; type: ADME, organism-based; conditions: read-out: Drug uptake
Summary of the method: (§1)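 Male C57BL/6 mice dosed by oral gavage, 10 mL/kg. Blood sampled 0.25, 0.5, 1, 2, 4, 6 h; brain at 1 and/or 4 h; n = 3 per time. Blood acetonitrile-precipitated, brain water-homogenized then precipitated; LC-MS/MS with weighted linear calibration.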

[2] = Drug uptake in C57BL/6 mouse blood at 60 umol/kg, po dosed in HS15/propylenglycol/citrate buffer, pH 4.75, 50 mM (10/5/85, v/v/v) measured 4 hrs post dosing by LC/MS/MS analysis; type: ADME, organism-based; conditions: read-out: Drug uptake; summary of the method: as §1
[3] = tested on: Brain; test: Drug uptake in C57BL/6 mouse brain at 60 umol/kg, po dosed in HS15/propylenglycol/citrate buffer, pH 4.75, 50 mM (10/5/85, v/v/v) measured 1 hr post dosing by LC/MS/MS analysis; type: ADME, organism-based; conditions: in vivo, pH 4.75, 1 h; summary of the method: as §1
[4] = tested on: Brain; test: Drug uptake in C57BL/6 mouse brain at 6 umol/kg, po dosed in HS15/propylenglycol/citrate buffer, pH 4.75, 50 mM (10/5/85, v/v/v) measured 1 hr post dosing by LC/MS/MS analysis; type: ADME, organism-based; conditions: in vivo, pH 4.75, 1 h; summary of the method: as §1
[5] = Oral bioavailability in C57BL/6 mouse at 60 umol/kg dosed in HS15/propylenglycol/citrate buffer, pH 4.75, 50 mM (10/5/85, v/v/v) by LC/MS/MS analysis; type: ADME, organism-based; conditions: in vivo
Summary of the method: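 Oral gavage (10 mL/kg) to male C57BL/6 mice with iv reference segment (2 μmol/kg, NMP/blank plasma 10:90). Noncompartmental analysis of LC-MS/MS blood profiles, 1/Y weighting; %F = dose-normalized oral AUC / dose-normalized iv AUC × 100, assuming linear pharmacokinetics between doses.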

[6] = Ratio of drug uptake in brain to blood in C57BL/6 mouse at 60 umol/kg, po dosed in HS15/propylenglycol/citrate buffer, pH 4.75, 50 mM (10/5/85, v/v/v) measured 4 hrs post dosing by LC/MS/MS analysis; type: ADME, organism-based
Summary of the method: (§2)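 Male C57BL/6 mice received the dose by oral gavage at 10 mL/kg. Blood and brain were collected at 1 and/or 4 h postdose. Brain was homogenised in water, and both matrices were extracted by acetonitrile precipitation and quantified by LC-MS/MS. The ratio is mean brain (nmol/g) over mean blood (nmol/mL) concentration, n = 3.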

[7] = Ratio of drug uptake in brain to blood in C57BL/6 mouse at 60 umol/kg, po dosed in HS15/propylenglycol/citrate buffer, pH 4.75, 50 mM (10/5/85, v/v/v) measured 1 hr post dosing by LC/MS/MS analysis; type: ADME, organism-based; summary of the method: as §2
[8] = tested on: Brain; test: Drug uptake in C57BL/6 mouse brain at 60 umol/kg, po dosed in HS15/propylenglycol/citrate buffer, pH 4.75, 50 mM (10/5/85, v/v/v) measured 4 hrs post dosing by LC/MS/MS analysis; type: ADME, organism-based; conditions: in vivo, pH 4.75, 4 h; summary of the method: as §1
[9] = Drug uptake in C57BL/6 mouse blood at 60 umol/kg, po dosed in HS15/propylenglycol/citrate buffer, pH 4.75, 50 mM (10/5/85, v/v/v) measured 1 hr post dosing by LC/MS/MS analysis; type: ADME, organism-based; conditions: read-out: Drug uptake; summary of the method: as §1
[10] = Drug uptake in C57BL/6 mouse blood at 6 umol/kg, po dosed in HS15/propylenglycol/citrate buffer, pH 4.75, 50 mM (10/5/85, v/v/v) measured 1 hr post dosing by LC/MS/MS analysis; type: ADME, organism-based; conditions: read-out: Drug uptake; summary of the method: as §1
[11] = Drug uptake in C57BL/6 mouse blood at 6 umol/kg, po dosed in carboxymethyl cellulose 0.5% w/v in water/Tween 80 (99.5/0.5, v/v) measured 1 hr post dosing by LC/MS/MS analysis; type: ADME, organism-based; conditions: read-out: Drug uptake; summary of the method: as §1
[12] = Drug uptake in C57BL/6 mouse blood at 2 umol/kg, iv dosed in N-methyl pyrrolidone/blank plasma (10:90 v/v) measured 1 hr post dosing by LC/MS/MS analysis; type: ADME, organism-based; conditions: read-out: Drug uptake
Summary of the method: (§3)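 Male C57BL/6 mice, saphenous vein injection under light anesthesia, 5 mL/kg. Blood at 5, 30 min and 1, 2, 4, 6, 8 h; brain at 5 min, 1, 4, 8 h; n = 3/time. LC-MS/MS after acetonitrile precipitation (brain water-homogenized). Noncompartmental analysis, 1/Y weighting, terminal slope from ≥3 points.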

[13] = Drug uptake in C57BL/6 mouse blood at 60 umol/kg, po dosed in carboxymethyl cellulose 0.5% w/v in water/Tween 80 (99.5/0.5, v/v) measured 4 hrs post dosing by LC/MS/MS analysis; type: ADME, organism-based; conditions: read-out: Drug uptake; summary of the method: as §1
[14] = tested on: Brain; test: Drug uptake in C57BL/6 mouse brain at 6 umol/kg, po dosed in carboxymethyl cellulose 0.5% w/v in water/Tween 80 (99.5/0.5, v/v) measured 1 hr post dosing by LC/MS/MS analysis; type: ADME, organism-based; conditions: in vivo; summary of the method: as §1
[15] = target: Cathepsin D (Homo sapiens, UniProt P07339); test: Inhibition of human recombinant CatD using Mca-GKPILFFRLK(DNP)-dR-NH2 as substrate after 1 hr by fluorescence analysis
Sequence of Cathepsin D (P07339 65-162 limits assumed): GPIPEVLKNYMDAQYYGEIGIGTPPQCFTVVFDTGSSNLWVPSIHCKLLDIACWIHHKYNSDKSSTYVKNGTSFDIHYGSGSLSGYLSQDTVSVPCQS
Sequence of Cathepsin D (P07339 169-412 limits assumed): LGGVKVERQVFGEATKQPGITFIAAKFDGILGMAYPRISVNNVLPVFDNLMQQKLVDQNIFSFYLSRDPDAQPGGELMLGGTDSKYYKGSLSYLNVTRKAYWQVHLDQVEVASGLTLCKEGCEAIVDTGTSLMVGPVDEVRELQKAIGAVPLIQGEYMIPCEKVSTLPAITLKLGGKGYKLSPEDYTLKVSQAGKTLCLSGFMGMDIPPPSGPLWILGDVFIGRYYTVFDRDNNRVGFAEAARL

[16] = target: Beta-secretase 1 (Homo sapiens, UniProt P56817)
Sequence of Beta-secretase 1 (P56817 whole entry): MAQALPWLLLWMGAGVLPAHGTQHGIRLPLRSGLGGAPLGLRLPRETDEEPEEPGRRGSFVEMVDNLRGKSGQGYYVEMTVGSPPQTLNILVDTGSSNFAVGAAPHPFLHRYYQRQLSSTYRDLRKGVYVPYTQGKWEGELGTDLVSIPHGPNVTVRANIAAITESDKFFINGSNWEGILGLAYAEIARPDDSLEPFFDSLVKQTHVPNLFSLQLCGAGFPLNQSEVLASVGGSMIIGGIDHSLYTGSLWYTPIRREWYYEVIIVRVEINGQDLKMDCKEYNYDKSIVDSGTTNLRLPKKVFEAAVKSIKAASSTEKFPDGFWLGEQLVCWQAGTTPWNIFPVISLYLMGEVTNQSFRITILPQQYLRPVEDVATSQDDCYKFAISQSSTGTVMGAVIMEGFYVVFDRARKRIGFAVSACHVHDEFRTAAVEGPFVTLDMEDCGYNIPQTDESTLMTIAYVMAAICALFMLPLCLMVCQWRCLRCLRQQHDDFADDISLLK

[17] = Drug uptake in C57BL/6 mouse blood at 60 umol/kg, po dosed in carboxymethyl cellulose 0.5% w/v in water/Tween 80 (99.5/0.5, v/v) measured 1 hr post dosing by LC/MS/MS analysis; type: ADME, organism-based; conditions: read-out: Drug uptake; summary of the method: as §1
[18] = tested on: Brain; test: Drug uptake in C57BL/6 mouse brain at 2 umol/kg, iv dosed in N-methyl pyrrolidone/blank plasma (10:90 v/v) measured 1 hr post dosing by LC/MS/MS analysis; type: ADME, organism-based; conditions: in vivo; summary of the method: as §3
[19] = Ratio of drug uptake in brain to blood in C57BL/6 mouse at 2 umol/kg, iv dosed in N-methyl pyrrolidone/blank plasma (10:90 v/v) measured 4 hrs post dosing by LC/MS/MS analysis; type: ADME, organism-based; summary of the method: as §3
[20] = Drug uptake in C57BL/6 mouse blood at 2 umol/kg, iv dosed in N-methyl pyrrolidone/blank plasma (10:90 v/v) measured 4 hrs post dosing by LC/MS/MS analysis; type: ADME, organism-based; conditions: read-out: Drug uptake; summary of the method: as §3
[21] = tested on: MDR1 (human); test: Efflux ratio of permeability from basolateral to apical over apical to basolateral side of MDCK cells expressing human MDR1 at 5 uM after 2 hrs by LC/MS analysis; type: ADME, cell-based, Canis lupus familiaris; conditions: dog
Summary of the method: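 MDCK cells retrovirally transduced with human MDR1, seeded on transwells ≥3 days; bidirectional transport at 5 μM, 2 h, 37 °C, LC/MS quantitation. Papp = (dQ/dt)/(A·C0), A 0.11 cm2; ER = Papp B>A / Papp A>B. Means of at least three experiments.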

[22] = Ratio of drug uptake in brain to blood in C57BL/6 mouse at 6 umol/kg, po dosed in carboxymethyl cellulose 0.5% w/v in water/Tween 80 (99.5/0.5, v/v) measured 4 hrs post dosing by LC/MS/MS analysis; type: ADME, organism-based; summary of the method: as §1

- concentration at 4 h [1]: 30 nM
- concentration at 4 h [2]: 190 nM
- Drug uptake [3]: 0.23 nmol/g
- Drug uptake [4]: 0.02 nmol/g
- bioavailability [5]: 33%
- Kp at 4 h [6]: 0.8
- Kp at 1 h [7]: 0.5
- Drug uptake [8]: 0.15 nmol/g
- concentration at 1 h [9]: 470 nM
- concentration at 1 h [10]: 60 nM
Compound: CC(C)(C)c1cccc(CN[C@H]2CS(=O)(=O)C[C@@H](Cc3cc(F)c(N)c(OC(C(F)(F)F)C(F)(F)F)c3)[C@@H]2O)c1

- concentration at 1 h [11]: 30 nM
- concentration at 1 h [12]: 60 nM
- concentration at 4 h [13]: 1860 nM
- Drug uptake [14]: 0.08 nmol/g
- IC50 [15]: 690 nM
- IC50 [16]: 6 nM
- concentration at 1 h [17]: 4100 nM
- Drug uptake [18]: 0.11 nmol/g
- Kp at 4 h [19]: 1
- concentration at 4 h [20]: 10 nM
- efflux ratio at 2 h, 5 µM [21]: 5
- Kp at 4 h [22]: 11
Compound: CC(C)(C)c1cccc(CN[C@H]2CS(=O)(=O)C[C@@H](Cc3cc(F)c(N)c(OCC(F)(F)F)c3)[C@@H]2O)c1
